From ChEMBL document CHEMBL2029225, “Synthesis of marine-derived 3-alkylpyridinium alkaloids with potent antiprotozoal activity” (ACS Med Chem Lett, 2011)
Activity calls are given as the source filed them. No cut-off for these calls is given here.

Legend:
Leishmania mexicana = assay: Antileishmanial activity against amastigotes of Leishmania mexicana MNYC/BZ/62/M379 after 72 hrs by alamar blue assay; assay type: functional, organism-based; settings: MNYC/BZ/62/M379, 72 h
HEK-293T = assay: Cytotoxicity against human HEK293T cells after 72 hrs by alamar blue assay; assay type: cell-based
[1] = test system: Trypanosoma brucei brucei; assay: Antitrypanosomal activity against bloodstream form of Trypanosoma brucei brucei 427 (BS221) assessed as increased propidium iodide uptake at >/=100 times EC50 after 8 hrs by real-time cell lysis assay; assay type: functional, organism-based
Procedure, shortened: (§1)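 Real-time lysis assay with bloodstream-form T. brucei: propidium iodide in the medium fluoresces only on binding DNA/RNA in membrane-compromised cells. Fluorescence was followed for up to 8 h across a range of concentrations. The read-out was the time to reach 80% lysis versus concentration.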

[2] = test system: Trypanosoma brucei brucei; assay: Antitrypanosomal activity against bloodstream form of Trypanosoma brucei brucei 427 (BS221) assessed as increased propidium iodide uptake at 50 to 100 uM after 30 mins by real-time cell lysis assay; assay type: functional, organism-based; procedure, shortened: as §1
[3] = test system: Trypanosoma brucei brucei; assay: Antitrypanosomal activity against TbAt1-deficient bloodstraem form of Trypanosoma brucei brucei 427 (BS221) after 72 hrs by alamar blue assay; assay type: functional, organism-based
Plasmodium falciparum = assay: Antiplasmodial activity against Plasmodium falciparum 3D7 assessed as inhibition of [3H]hypoxanthine incorporation after 18 hrs by liquid scintillation counting; assay type: functional, organism-based
[4] = test system: Trypanosoma brucei brucei; assay: Antitrypanosomal activity against TbAt1-deficient bloodstraem form Trypanosoma brucei brucei B48 after 72 hrs by alamar blue assay; assay type: functional, organism-based; settings: B48, 72 h
[5] = test system: Trypanosoma brucei brucei; assay: Antitrypanosomal activity against bloodstream form of Trypanosoma brucei brucei 427 (BS221) after 72 hrs by alamar blue assay; assay type: functional, organism-based
Leishmania major = assay: Antileishmanial activity against promastigotes of Leishmania major Friedlin after 72 hrs by alamar blue assay; assay type: functional, organism-based
[6] = test system: Trypanosoma brucei brucei; assay: Antitrypanosomal activity against bloodstream form of Trypanosoma brucei brucei 427 (BS221) assessed as increased propidium iodide uptake at 10 to 50 times EC50 after by real-time cell lysis assay; assay type: functional, organism-based; procedure, shortened: as §1
[7] = test system: Trypanosoma brucei brucei; assay: Antitrypanosomal activity against bloodstream form of Trypanosoma brucei brucei 427 (BS221) assessed as increased propidium iodide uptake at 780 nM after 3 hrs by real-time cell lysis assay; assay type: functional, organism-based; procedure, shortened: as §1
[8] = Selectivity ratio of EC50 for human HEK293 cells to EC50 for Plasmodium falciparum 3D7; assay type: ADME, cell-based; settings: read-out: Ratio EC50
[9] = test system: Trypanosoma brucei brucei; assay: Antitrypanosomal activity against digitonin permeabilized bloodstream form of Trypanosoma brucei brucei s427 assessed as decrease in 2C/4C DNA content by DAPI staining-based fluorescent microscopy; assay type: functional, organism-based
[10] = test system: Trypanosoma brucei brucei; assay: Antitrypanosomal activity against Trypanosoma brucei brucei 427 at 1 uM after 24 hrs by hemocytometry; assay type: functional, organism-based
Procedure, shortened: (§2)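 Reversibility test: bloodstream-form T. brucei cultures seeded at 2 × 10⁴ cells, compound added at t = 0 h. Compound was washed out after 24 h or 48 h, or left in. Growth was monitored over 72 h against drug-free controls.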

[11] = Selectivity ratio of EC50 for human HEK293 cells to EC50 for TbAt1-deficient bloodstraem form of Trypanosoma brucei brucei 427 (BS221); assay type: ADME, cell-based; settings: read-out: Ratio EC50
[12] = Selectivity ratio of EC50 for human HEK293 cells to EC50 for bloodstream form of Trypanosoma brucei brucei 427 (BS221); assay type: ADME, cell-based; settings: read-out: Ratio EC50
[13] = test system: Trypanosoma brucei brucei; assay: Antitrypanosomal activity against Trypanosoma brucei brucei 427 at 0.1 uM after 72 hrs by hemocytometry; assay type: functional, organism-based; procedure, shortened: as §2
[14] = test system: Trypanosoma brucei brucei; assay: Antitrypanosomal activity against Trypanosoma brucei brucei 427 at 10 uM after 24 hrs by hemocytometry; assay type: functional, organism-based; procedure, shortened: as §2
[15] = test system: Trypanosoma brucei brucei; assay: Antitrypanosomal activity against digitonin permeabilized bloodstream form of Trypanosoma brucei brucei s427 assessed as DNA fragmentation at 1 uM at 24 hrs by flow cytometry; assay type: functional, organism-based
Procedure, shortened: (§3)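 Bloodstream-form T. brucei cultures were exposed to compound for up to 48 h, with duplicate samples taken at 24 and 48 h. Lysis sample: PI added directly for 10 min. DNA-content sample: fixed in 70% methanol or permeabilized with digitonin, RNase-treated, then PI-stained. 10000 cells were counted per panel by flow cytometry, and the experiment was run three times.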

[16] = test system: Trypanosoma brucei brucei; assay: Antitrypanosomal activity against bloodstream form of Trypanosoma brucei brucei s427 assessed as DNA fragmentation at 0.3 uM after 48 hrs by flow cytometry; assay type: functional, organism-based; procedure, shortened: as §3
[17] = test system: Trypanosoma brucei brucei; assay: Antitrypanosomal activity against bloodstream form of Trypanosoma brucei brucei s427 assessed as cell cylce arrest at 0.3 uM after 24 hrs by flow cytometry; assay type: functional, organism-based; procedure, shortened: as §3
[18] = test system: Trypanosoma brucei brucei; assay: Antitrypanosomal activity against bloodstream form of Trypanosoma brucei brucei s427 assessed as increase in propidium iodide uptake at 0.3 uM after 48 hrs by flow cytometry; assay type: functional, organism-based; procedure, shortened: as §3
[19] = test system: Trypanosoma brucei brucei; assay: Antitrypanosomal activity against digitonin permeabilized bloodstream form of Trypanosoma brucei brucei s427 assessed as increase in propidium iodide uptake at 1 uM at 24 hrs by flow cytometry; assay type: functional, organism-based; procedure, shortened: as §3
[20] = test system: Trypanosoma brucei brucei; assay: Antitrypanosomal activity against digitonin permeabilized bloodstream form of Trypanosoma brucei brucei s427 assessed as increase in propidium iodide uptake at 0.3 to 1 uM up to 48 hrs by flow cytometry; assay type: functional, organism-based; procedure, shortened: as §3
[21] = Selectivity ratio of EC50 for human HEK293 cells to EC50 for Leishmania mexicana MNYC/BZ/62/M379; assay type: ADME, cell-based; settings: read-out: Ratio EC50
[22] = test system: Trypanosoma brucei brucei; assay: Antitrypanosomal activity against bloodstream form of Trypanosoma brucei brucei s427 assessed as DNA fragmentation at 0.3 to 1 uM up to 48 hrs by flow cytometry; assay type: functional, organism-based; procedure, shortened: as §3
[23] = test system: Trypanosoma brucei brucei; assay: Antitrypanosomal activity against bloodstream form of Trypanosoma brucei brucei s427 assessed as increase in propidium iodide uptake at 0.3 to 1 uM up to 48 hrs by flow cytometry; assay type: functional, organism-based; procedure, shortened: as §3
[24] = Selectivity ratio of EC50 for human HEK293 cells to EC50 for Leishmania major Friedlin; assay type: ADME, cell-based; settings: read-out: Ratio EC50
[25] = test system: Trypanosoma brucei brucei; assay: Antitrypanosomal activity against digitonin permeabilized bloodstream form of Trypanosoma brucei brucei s427 assessed as DNA fragmentation at 0.3 to 1 uM up to 48 hrs by flow cytometry; assay type: functional, organism-based; procedure, shortened: as §3
[26] = test system: Trypanosoma brucei brucei; assay: Antitrypanosomal activity against Trypanosoma brucei brucei 427 at 1 uM after 48 hrs by hemocytometry; assay type: functional, organism-based; procedure, shortened: as §2

| Structure (SMILES) | EC50 (Leishmania mexicana) [nM] | EC50 (HEK-293T) [nM] | Activity [1] | Activity [2] | EC50 [3] [nM] | EC50 (Plasmodium falciparum) [nM] | EC50 [4] [nM] | EC50 [5] [nM] | EC50 (Leishmania major) [nM] | further results |
| --- | --- | --- | --- | --- | --- | --- | --- | --- | --- | --- |
| COc1ccc(C[n+]2cccc(CCCCCCCCCCCCCI)c2)cc1 | 400 | 41000 | Active | Active | 480 | 220 | 200 | 190 | 1000 |  |
| C[n+]1cccc(CCCCCCCCCCCCCO)c1 | 4800 | 183000 |  | Active | 2300 | 1500 | 2700 | 2300 | 2700 |  |
| c1cc2c[n+](c1)CCCCCCCCCCCCCc1ccc[n+](c1)CCCCCCCCCCCCCc1ccc[n+](c1)CCCCCCCCCCCCCc1ccc[n+](c1)CCCCCCCCCCCCC2 | 1100 | 14000 |  | Active | 660 | 190 | 420 | 560 | 640 | Activity [6]: Active |
| OCCCCCCCCCCCCCc1ccc[n+](CCCCCCCCCCCCCc2ccc[n+](CCCCCCCCCCCCCc3ccc[n+](CCCCCCCCCCCCCc4cccnc4)c3)c2)c1 | 230 | 11000 |  | Active | 410 | 160 | 330 | 310 | 1100 | Activity [6]: Active |
| N=C(N)c1ccc(/N=N/Nc2ccc(C(=N)N)cc2)cc1 [DIMINAZEN ACETURATE] | 24000 |  |  |  | 7900 |  |  | 260 |  |  |
| OCCCCCCCCCCCCCc1ccc[n+](CCCCCCCCCCCCCc2cccnc2)c1 | 340 | 25000 |  | Active | 620 | 140 | 300 | 400 | 1600 | Activity [7]: Active |
| NCCS[As](SCCN)c1ccc(Nc2nc(N)nc(N)n2)cc1 |  |  |  |  | 7.8 |  | 210 | 3.9 |  |  |
| N=C(N)c1ccc(OCCCCCOc2ccc(C(=N)N)cc2)cc1 [PENTAMIDINE] | 8800 |  |  |  | 3.2 |  | 66 | 1.4 | 4300 |  |
| OCCCCCCCCCCCCCc1ccc[n+](CCCCCCCCCCCCCc2ccc[n+](CCCCCCCCCCCCCc3cccnc3)c2)c1 | 190 | 16000 |  | Active | 270 | 68 | 250 | 220 | 850 | Activity [6]: Active; selectivity ratio [8]: 237 |
| OCCCCCCCCCCCCCc1cccnc1 | > 50000 | 204000 |  |  | 34000 | 7500 | 35000 | 16000 | > 50000 |  |
| CCN(CC)CCCC(C)Nc1ccnc2cc(Cl)ccc12 (stereo not given) [CHLOROQUINE] |  |  |  |  |  | 0.67 |  |  |  |  |
| CCCC[n+]1cccc(CCCCCCCCCCCCCI)c1 | 290 | 26000 | Active | Active | 63 | 310 | 34 | 14 | 360 | Activity [9]: inactive; Activity [10]: Active; selectivity ratio [11]: > 1000; selectivity ratio [12]: > 1000; Activity [13]: inactive; Activity [14]: Active; Activity [15]: inactive; Activity [16]: Active; Activity [17]: inactive; Activity [18]: Active; Activity [19]: Active |
| CCCC[n+]1cccc(CCCCCCCCCCCCCO)c1 | 1700 | 48000 | Active | Active | 260 | 510 | 200 | 160 | 330 | Activity [20]: inactive; Activity [9]: inactive; selectivity ratio [11]: 299; selectivity ratio [12]: 299; Activity [14]: Active; selectivity ratio [21]: 145; Activity [22]: inactive; Activity [23]: inactive; selectivity ratio [24]: 145; Activity [25]: inactive |
| COc1ccc(C[n+]2cccc(CCCCCCCCCCCCCO)c2)cc1 | 650 | 21000 | Active | Active | 84 | 240 | 62 | 49 | 320 | Activity [20]: inactive; Activity [9]: inactive; selectivity ratio [11]: 437; selectivity ratio [12]: 437; Activity [13]: inactive; Activity [14]: Active; Activity [22]: inactive; Activity [26]: Active; Activity [23]: inactive; Activity [25]: inactive |
| c1cc2c[n+](c1)CCCCCCCCCCCCCc1ccc[n+](c1)CCCCCCCCCCCCCc1ccc[n+](c1)CCCCCCCCCCCCC2 [VISCOSAMINE] | 810 | 26000 |  | Active | 490 | 53 | 280 | 410 | 720 | Activity [6]: Active; selectivity ratio [8]: 493 |
| C[n+]1cccc(CCCCCCCCCCCCCI)c1 | 280 | 47000 | Active | Active | 180 | 260 | 110 | 86 | 310 | Activity [20]: inactive; Activity [9]: inactive; selectivity ratio [11]: 540; selectivity ratio [12]: 540; Activity [14]: Active; selectivity ratio [21]: 149; Activity [22]: inactive; Activity [23]: inactive; selectivity ratio [24]: 149; Activity [25]: inactive |
